Data reported in ChEMBL document CHEMBL1123347, “Topical nonsteroidal antipsoriatic agents. 1. 1,2,3,4-Tetraoxygenated naphthalene derivatives” (J Med Chem, 1986).

Key:
[1] = Partition coefficient (logP); format: physicochemical; settings: octanol/water
Outline: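 Lipophilicity (log P) measured by 1-octanol-coated reversed-phase HPLC. The mobile phase is pH 7.4 PBS saturated with 1-octanol, run on RP-18 or C-18 packing. A second system is linked to the first through overlapping series. For the most lipophilic analogues that could not be detected, log P is calculated from Free-Wilson-derived substituent constants assuming additivity.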

[2] = Statistical significance, p values as compared to positive control by students t-test; I=Insoluble; format: ADME
Outline: (§1)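 Same arachidonic acid ear-edema model: 2 mg total topical dose in acetone, given 60 min before arachidonic acid, with 8 animals per group. Edema is measured by ear plug weight 1 h after arachidonic acid. p values come from Student's t-test against the concurrent arachidonic acid positive control. Thresholds are given as + (≤0.05) and so on.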

[3] = tested on: Mus musculus; assay: Compound was tested for inhibition of arachidonic acid induced mouse ear edema at 2 mg of dose; I=Insoluble; format: functional, organism-based
Outline: (§2)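 Mouse ear edema induced by arachidonic acid (dissolved in acetone at 100 mg/mL). Test agent is applied topically in acetone, 2 mg/0.02 mL per total dose, 60 min before arachidonic acid. Ear edema is read 1 h later as the weight gain of an 8-mm-diameter ear plug. It is compared with acetone-only and arachidonic acid-only controls run in the same experiment. n = 8 per group; percent inhibition is reported as mean.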

[4] = Statistical significance, p values as compared to positive control by students t-test; format: ADME; outline: as §1
[5] = tested on: Mus musculus; assay: Compound was tested for inhibition of arachidonic acid induced mouse ear edema at 2 mg of dose; format: functional; outline: as §2

logP [1] | Significance [2] | Significance [4] | SMILES | inhibition [3] | Inhibition [5] [%]
7.9 | Insoluble | – | O=C(Oc1c(Oc2ccccc2)c(Oc2ccccc2)c(OC(=O)c2ccccc2)c2ccccc12)c1ccccc1 | Insoluble | –
7.8 | Insoluble | – | CC(C)(C)C(=O)Oc1c(Oc2ccccc2)c(Oc2ccccc2)c(OC(=O)C(C)(C)C)c2ccccc12 | Insoluble | –
3.26 | – | <= 0.001 | COc1c(OC)c(OC(C)=O)c2cc(Cl)ccc2c1OC(C)=O [LONAPALENE] | – | 54
